# Target: T1, Integrin alpha-IIb/beta-3 (Homo sapiens, UniProt P05106+P08514)
# Test: Inhibition of fibrinogen binding to purified Fibrinogen Receptor preparation in enzyme-linked immunosorbent assay (ELISA)
# Type: protein-complex assay
# Summary of the method: (§1)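 ELISA on purified human platelet GPIIb-IIIa with biotinylated fibrinogen as the ligand. Bound fibrinogen was detected with alkaline phosphatase-labeled goat anti-biotin and p-nitrophenyl phosphate substrate. Some runs added BSA at 4.5% (w/v) as a stand-in for plasma albumin.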
# T1 sequence (P05106 27-788 limits assumed): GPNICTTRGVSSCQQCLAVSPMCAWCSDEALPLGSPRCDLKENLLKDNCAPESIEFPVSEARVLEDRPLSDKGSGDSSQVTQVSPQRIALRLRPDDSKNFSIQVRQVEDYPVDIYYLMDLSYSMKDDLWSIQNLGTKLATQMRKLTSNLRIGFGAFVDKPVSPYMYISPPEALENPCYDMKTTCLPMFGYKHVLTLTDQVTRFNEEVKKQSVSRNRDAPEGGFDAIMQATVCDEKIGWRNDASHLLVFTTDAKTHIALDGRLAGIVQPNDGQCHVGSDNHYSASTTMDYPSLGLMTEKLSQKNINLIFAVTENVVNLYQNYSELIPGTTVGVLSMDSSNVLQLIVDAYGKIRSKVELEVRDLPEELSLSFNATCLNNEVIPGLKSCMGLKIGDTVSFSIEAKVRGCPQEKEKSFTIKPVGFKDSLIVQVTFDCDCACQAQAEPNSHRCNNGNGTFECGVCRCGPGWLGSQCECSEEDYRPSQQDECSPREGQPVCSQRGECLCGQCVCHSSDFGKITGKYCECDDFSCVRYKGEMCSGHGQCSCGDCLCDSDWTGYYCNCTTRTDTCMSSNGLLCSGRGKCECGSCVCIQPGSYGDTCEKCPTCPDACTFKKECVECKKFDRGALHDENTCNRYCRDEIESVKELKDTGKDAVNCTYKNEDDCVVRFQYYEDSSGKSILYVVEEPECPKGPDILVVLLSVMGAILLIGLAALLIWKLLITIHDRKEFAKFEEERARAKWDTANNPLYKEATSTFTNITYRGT
# T1 sequence (P08514 32-887 limits assumed): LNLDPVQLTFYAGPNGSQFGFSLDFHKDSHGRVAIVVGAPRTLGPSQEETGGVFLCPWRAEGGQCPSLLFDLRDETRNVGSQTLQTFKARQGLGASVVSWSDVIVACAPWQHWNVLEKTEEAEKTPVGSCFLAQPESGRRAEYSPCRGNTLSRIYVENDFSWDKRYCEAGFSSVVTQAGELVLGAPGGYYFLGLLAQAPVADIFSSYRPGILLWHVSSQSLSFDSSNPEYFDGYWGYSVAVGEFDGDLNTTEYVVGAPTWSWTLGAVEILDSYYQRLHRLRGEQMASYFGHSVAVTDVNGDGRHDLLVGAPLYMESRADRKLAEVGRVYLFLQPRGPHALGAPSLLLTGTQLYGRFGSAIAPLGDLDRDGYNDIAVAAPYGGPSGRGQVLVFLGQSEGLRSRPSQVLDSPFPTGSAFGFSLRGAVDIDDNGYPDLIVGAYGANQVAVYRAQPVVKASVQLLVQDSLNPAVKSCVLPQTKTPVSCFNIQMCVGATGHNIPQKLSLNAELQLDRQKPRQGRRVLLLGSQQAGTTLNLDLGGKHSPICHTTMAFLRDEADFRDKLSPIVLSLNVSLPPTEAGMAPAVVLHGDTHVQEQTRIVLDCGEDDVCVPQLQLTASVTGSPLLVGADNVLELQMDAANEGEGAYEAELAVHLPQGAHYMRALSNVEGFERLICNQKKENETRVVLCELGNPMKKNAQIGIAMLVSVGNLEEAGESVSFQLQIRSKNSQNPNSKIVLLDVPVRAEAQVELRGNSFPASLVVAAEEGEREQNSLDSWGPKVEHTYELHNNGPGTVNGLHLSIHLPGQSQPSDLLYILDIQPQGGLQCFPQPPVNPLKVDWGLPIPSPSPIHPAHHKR
# T1 sequence (P08514 891-1039 limits assumed): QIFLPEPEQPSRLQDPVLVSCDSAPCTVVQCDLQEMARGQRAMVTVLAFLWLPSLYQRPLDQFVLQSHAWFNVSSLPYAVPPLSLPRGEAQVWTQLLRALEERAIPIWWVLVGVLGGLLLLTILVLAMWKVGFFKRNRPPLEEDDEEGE
row,Compound,IC50 [µM]
1,N=C(N)c1ccc2oc(C(=O)NCCCCCCCC(=O)O)cc2c1,3.3

# Target: T1, Integrin alpha-IIb/beta-3
# Test: Antagonism of fibrinogen binding to a purified human fibrinogen receptor preparation.
# Type: protein-complex assay
# Summary of the method: as §1
row,Compound,IC50 [µM]
1,CCCCC(CCCCNC(=O)c1cc2cc(C(=N)N)ccc2[nH]1)CC(=O)O (stereo not drawn),0.79
2,CCC(CCCCNC(=O)c1cc2cc(C(=N)N)ccc2[nH]1)CC(=O)O (stereo not drawn),0.44
3,N=C(N)c1ccc2oc(C(=O)NCCCCCC(=O)O)cc2c1,2.3
4,N=C(N)c1ccc2[nH]c(C(=O)NCCC(=O)NCCC(=O)O)cc2c1,0.76
5,CN(CCCCCCC(=O)O)C(=O)c1cc2cc(C(=N)N)ccc2[nH]1,0.34
6,N=C(N)c1ccc2[nH]c(C(=O)NCCCCC(CC(=O)O)c3ccccc3)cc2c1 (stereo not drawn),0.46
7,N=C(N)c1ccc2cc(C(=O)NCCCCCCC(=O)O)oc2c1,1.1
8,N=C(N)c1ccc2c(C(=O)NCCCCCCC(=O)O)[nH]nc2c1,0.02
9,CCC(CCCCCNC(=O)c1cc2cc(C(=N)N)ccc2[nH]1)C(=O)O (stereo not drawn),27
10,N=C(N)c1ccc2[nH]c(C(=O)NCc3ccc(CCC(=O)O)cc3)cc2c1,4
11,CC(CCCCCNC(=O)c1cc2cc(C(=N)N)ccc2[nH]1)C(=O)O (stereo not drawn),6.9
12,Cc1c(C(=O)NCCCCCCC(=O)O)[nH]c2ccc(C(=N)N)cc12,1.7
13,CC(CCCCNC(=O)c1cc2cc(C(=N)N)ccc2[nH]1)CC(=O)O (stereo not drawn),0.31
14,Cn1c(C(=O)NCCCCCCC(=O)O)cc2cc(C(=N)N)ccc21,2.9
15,N=C(N)c1ccc2sc(C(=O)NCCCCCCC(=O)O)cc2c1,0.85
16,N=C(N)c1ccc(OCC(=O)NCCCCCCC(=O)O)cc1,1.1
17,N=C(N)c1ccc2[nH]c(C(=O)NCCCC(=O)NCC(=O)O)cc2c1,7.4
18,N=C(N)c1ccc2[nH]c(C(=O)NCC(=O)NCCCC(=O)O)cc2c1,9.9
19,CCCCCCC(CCCCNC(=O)c1cc2cc(C(=N)N)ccc2[nH]1)CC(=O)O (stereo not drawn),0.59

# Target: Integrin alpha-V/beta-3 (Homo sapiens, UniProt P05106+P06756)
# Test: Inhibition of adhesive protein binding to alphaV-beta3 vitronectin receptor using ELISA
# Type: protein-complex assay
# Summary of the method: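 Vitronectin receptor ELISA on purified human placenta αvβ3 with biotinylated vitronectin as the ligand. Detection used alkaline phosphatase-labeled goat anti-biotin and p-nitrophenol phosphate. Compounds were tested up to 100 μM.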
# Chain of Integrin alpha-V/beta-3 (P05106 27-788 limits assumed): as the sequence (P05106 27-788 limits assumed) above
# Chain of Integrin alpha-V/beta-3 (P06756 31-889 limits assumed): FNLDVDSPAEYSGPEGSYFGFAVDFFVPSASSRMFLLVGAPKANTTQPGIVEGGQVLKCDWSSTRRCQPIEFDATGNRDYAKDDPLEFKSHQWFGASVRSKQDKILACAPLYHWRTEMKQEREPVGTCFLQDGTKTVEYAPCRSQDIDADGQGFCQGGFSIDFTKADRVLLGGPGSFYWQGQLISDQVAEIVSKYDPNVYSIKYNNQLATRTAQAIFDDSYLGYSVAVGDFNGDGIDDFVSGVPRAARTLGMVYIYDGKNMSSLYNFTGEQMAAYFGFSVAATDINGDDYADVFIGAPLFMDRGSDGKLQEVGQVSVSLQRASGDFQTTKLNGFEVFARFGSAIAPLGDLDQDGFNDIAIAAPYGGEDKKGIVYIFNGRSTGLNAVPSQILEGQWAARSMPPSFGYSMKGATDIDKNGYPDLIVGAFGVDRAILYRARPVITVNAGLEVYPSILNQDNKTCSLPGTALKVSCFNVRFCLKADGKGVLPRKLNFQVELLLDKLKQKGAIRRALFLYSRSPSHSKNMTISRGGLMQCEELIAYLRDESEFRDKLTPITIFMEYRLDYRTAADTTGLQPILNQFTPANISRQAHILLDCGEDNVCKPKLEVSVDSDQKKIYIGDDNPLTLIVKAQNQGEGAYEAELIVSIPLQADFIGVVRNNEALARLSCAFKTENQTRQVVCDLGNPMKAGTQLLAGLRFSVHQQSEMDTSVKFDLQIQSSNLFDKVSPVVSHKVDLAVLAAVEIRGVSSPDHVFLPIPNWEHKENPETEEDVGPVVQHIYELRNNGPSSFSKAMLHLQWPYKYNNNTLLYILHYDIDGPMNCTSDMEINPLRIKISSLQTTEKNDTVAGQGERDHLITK
# Chain of Integrin alpha-V/beta-3 (P06756 891-1048 limits assumed): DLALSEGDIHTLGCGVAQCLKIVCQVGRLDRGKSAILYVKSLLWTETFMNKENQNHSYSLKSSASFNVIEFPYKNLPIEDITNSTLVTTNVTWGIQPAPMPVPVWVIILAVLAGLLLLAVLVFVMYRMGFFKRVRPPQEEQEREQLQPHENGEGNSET
row,Compound,IC50 [µM]
1,N=C(N)c1ccc2c(C(=O)NCCCCCCC(=O)O)[nH]nc2c1,> 100
2,N=C(N)c1ccc2oc(C(=O)NCCCCCCC(=O)O)cc2c1,> 100
3,N=C(N)c1ccc2c(C(=O)NCCCCCCC(=O)O)c[nH]c2c1,> 100
